Measured values from ChEMBL document CHEMBL3351352, “Discovery of a novel series of potent MK2 non-ATP competitive inhibitors using 1,2-substituted azoles as cis-amide isosteres” (Bioorg Med Chem Lett, 2014).
Active and inactive are the calls of the source. The rule behind the calls is not given here.

Tests used:
THP-1 = test: Inhibition of LPS-induced TNFalpha production in human THP1 cells pre-incubated for 30 mins before LPS challenge measured 3 hrs after LPS addition
[1] = Permeability in human Caco2 cells; type: ADME, cell-based; settings: Caco-2, read-out: permeability
[2] = Protein binding in human plasma; type: ADME, cell-free; settings: read-out: PPB (converted)
[3] = target: Serine/threonine-protein kinase Chk1 (Homo sapiens, UniProt O14757); test: Inhibition of CHK1 (unknown origin)
[4] = AUC (0 to 6 hrs) in Sprague-Dawley rat at 10 mg/kg, po; type: ADME, organism-based; design: time < 6 hr, dose 10 mg/kg, route oral; settings: plasma
How it was run: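 Sprague–Dawley rats were dosed orally with the compound in 20% HPBCD vehicle. AUC was calculated over 0 to 6 h.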

[5] = target: RAC-alpha serine/threonine-protein kinase (Homo sapiens, UniProt P31749); test: Inhibition of AKT1 (unknown origin)
[6] = target: Tyrosine-protein kinase JAK2 (Homo sapiens, UniProt O60674); test: Inhibition of JAK2 (unknown origin)
[7] = target: Interleukin-1 receptor-associated kinase 4 (Homo sapiens, UniProt Q9NWZ3); test: Inhibition of IRAK4 (unknown origin)
[8] = target: Casein kinase I isoform delta (Homo sapiens, UniProt P48730); test: Inhibition of CSNK1D (unknown origin)
[9] = target: Epidermal growth factor receptor (Homo sapiens, UniProt P00533); test: Inhibition of EGFR (unknown origin)
Epidermal growth factor receptor, sequence (P00533 whole entry): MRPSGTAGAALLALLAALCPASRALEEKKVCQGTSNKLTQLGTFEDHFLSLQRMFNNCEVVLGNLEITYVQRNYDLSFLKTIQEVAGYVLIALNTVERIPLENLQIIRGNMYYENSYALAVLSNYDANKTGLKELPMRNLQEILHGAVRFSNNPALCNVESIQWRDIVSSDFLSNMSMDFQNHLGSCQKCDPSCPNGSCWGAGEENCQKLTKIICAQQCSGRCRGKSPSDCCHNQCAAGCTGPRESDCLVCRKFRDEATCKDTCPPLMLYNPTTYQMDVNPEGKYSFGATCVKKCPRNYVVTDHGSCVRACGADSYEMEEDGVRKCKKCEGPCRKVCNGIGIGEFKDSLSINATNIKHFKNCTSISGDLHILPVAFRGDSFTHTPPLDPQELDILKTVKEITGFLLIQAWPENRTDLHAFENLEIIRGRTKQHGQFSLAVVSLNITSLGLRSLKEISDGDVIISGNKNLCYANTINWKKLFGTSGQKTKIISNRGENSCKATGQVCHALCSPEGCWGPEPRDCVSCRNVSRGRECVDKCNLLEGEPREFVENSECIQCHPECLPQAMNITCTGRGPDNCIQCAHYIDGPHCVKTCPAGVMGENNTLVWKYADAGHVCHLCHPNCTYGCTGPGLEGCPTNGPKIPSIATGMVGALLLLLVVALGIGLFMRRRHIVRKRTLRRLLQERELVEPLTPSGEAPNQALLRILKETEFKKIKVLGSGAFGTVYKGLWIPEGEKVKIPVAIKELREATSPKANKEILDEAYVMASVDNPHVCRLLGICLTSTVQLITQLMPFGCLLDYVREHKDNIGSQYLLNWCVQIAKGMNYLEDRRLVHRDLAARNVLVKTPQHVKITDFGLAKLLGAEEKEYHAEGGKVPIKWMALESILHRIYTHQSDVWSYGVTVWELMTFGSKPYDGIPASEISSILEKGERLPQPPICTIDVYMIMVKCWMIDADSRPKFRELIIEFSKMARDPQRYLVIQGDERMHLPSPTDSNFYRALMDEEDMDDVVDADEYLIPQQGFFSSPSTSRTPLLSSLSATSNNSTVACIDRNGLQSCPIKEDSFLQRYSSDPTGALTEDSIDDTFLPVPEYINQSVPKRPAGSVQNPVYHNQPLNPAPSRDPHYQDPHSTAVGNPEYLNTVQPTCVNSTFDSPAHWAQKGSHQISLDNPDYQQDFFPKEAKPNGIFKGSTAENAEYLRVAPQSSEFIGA

[10] = target: Glycogen synthase kinase-3 beta (Homo sapiens, UniProt P49841); test: Inhibition of GSK3B (unknown origin)
[11] = target: Testis-specific serine/threonine-protein kinase 2 (Homo sapiens, UniProt Q96PF2); test: Inhibition of TSSK2 (unknown origin)
[12] = target: Mitogen-activated protein kinase 1 (Homo sapiens, UniProt P28482); test: Inhibition of ERK2 (unknown origin)
[13] = target: Calcium/calmodulin-dependent protein kinase type IV (Homo sapiens, UniProt Q16566); test: Inhibition of CAMK4 (unknown origin)
Calcium/calmodulin-dependent protein kinase type IV, sequence (Q16566 whole entry): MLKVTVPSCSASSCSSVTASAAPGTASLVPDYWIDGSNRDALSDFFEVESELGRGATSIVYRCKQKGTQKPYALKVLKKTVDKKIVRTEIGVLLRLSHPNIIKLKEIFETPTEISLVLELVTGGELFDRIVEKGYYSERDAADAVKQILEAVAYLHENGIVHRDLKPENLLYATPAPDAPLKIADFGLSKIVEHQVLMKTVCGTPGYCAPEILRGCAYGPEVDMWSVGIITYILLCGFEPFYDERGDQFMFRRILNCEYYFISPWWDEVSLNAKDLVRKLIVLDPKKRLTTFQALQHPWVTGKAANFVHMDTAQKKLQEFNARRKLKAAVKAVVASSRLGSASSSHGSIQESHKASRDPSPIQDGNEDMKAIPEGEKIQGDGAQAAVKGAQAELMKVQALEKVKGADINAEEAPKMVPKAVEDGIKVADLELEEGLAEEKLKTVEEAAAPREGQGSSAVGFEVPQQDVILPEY

[14] = target: Hepatocyte growth factor receptor (Homo sapiens, UniProt P08581); test: Inhibition of MET (unknown origin)
Hepatocyte growth factor receptor, sequence (P08581 whole entry): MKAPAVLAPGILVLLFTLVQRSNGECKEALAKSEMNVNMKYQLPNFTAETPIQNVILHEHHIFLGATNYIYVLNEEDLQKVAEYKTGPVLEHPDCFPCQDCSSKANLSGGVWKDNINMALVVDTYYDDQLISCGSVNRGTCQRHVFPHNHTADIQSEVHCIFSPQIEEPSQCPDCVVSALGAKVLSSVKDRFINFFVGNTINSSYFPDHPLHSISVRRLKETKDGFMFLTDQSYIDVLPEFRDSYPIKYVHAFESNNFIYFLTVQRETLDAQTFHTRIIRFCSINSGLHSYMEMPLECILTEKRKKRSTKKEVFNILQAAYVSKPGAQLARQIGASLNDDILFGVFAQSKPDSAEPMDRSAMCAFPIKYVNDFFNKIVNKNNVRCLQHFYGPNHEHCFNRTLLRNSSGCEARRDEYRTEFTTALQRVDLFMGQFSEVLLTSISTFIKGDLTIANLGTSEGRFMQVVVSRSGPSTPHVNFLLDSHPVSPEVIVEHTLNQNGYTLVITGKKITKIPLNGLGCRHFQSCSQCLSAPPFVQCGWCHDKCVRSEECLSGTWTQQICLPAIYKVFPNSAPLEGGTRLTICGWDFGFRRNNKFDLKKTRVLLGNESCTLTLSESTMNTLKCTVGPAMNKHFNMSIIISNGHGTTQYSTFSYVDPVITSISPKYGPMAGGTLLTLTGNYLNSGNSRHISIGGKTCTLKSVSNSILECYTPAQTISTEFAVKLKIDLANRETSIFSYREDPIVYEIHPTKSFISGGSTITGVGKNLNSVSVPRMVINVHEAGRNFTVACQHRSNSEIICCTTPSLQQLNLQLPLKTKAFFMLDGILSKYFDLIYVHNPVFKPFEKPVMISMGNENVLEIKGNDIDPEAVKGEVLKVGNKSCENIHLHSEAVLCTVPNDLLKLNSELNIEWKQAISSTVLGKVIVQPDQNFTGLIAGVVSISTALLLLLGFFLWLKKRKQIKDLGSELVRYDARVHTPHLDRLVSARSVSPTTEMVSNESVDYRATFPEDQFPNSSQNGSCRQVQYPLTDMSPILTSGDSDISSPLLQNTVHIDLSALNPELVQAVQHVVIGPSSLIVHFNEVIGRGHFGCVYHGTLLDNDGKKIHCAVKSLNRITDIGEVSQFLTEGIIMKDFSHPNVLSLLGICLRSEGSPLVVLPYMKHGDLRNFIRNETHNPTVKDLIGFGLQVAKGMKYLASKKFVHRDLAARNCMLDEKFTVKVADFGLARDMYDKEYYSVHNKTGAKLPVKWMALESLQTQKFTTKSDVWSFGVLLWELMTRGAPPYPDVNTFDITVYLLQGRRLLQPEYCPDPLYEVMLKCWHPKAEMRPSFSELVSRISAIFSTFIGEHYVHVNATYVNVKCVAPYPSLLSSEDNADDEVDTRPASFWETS

[15] = target: Serine/threonine-protein kinase 3 (Homo sapiens, UniProt Q13188); test: Inhibition of MST2 (unknown origin)
Serine/threonine-protein kinase 3, sequence (Q13188 whole entry): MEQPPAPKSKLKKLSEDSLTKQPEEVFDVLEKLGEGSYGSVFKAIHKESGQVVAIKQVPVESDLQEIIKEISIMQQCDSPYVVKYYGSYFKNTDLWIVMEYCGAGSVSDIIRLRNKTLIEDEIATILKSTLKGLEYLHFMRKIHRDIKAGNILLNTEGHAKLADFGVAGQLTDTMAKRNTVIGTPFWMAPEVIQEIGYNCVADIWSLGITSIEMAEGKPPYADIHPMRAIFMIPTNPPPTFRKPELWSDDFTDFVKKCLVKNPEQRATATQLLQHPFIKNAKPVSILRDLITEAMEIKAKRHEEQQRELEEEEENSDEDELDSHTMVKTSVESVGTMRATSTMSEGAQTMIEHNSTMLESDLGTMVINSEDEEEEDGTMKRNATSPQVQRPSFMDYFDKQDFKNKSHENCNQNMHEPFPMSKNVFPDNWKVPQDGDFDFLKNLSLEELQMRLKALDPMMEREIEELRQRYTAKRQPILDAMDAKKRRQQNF

[16] = target: T1, MAP kinase-activated protein kinase 2 (Homo sapiens, UniProt P49137); test: Non-ATP competitive inhibition of MK2 (unknown origin) incubated for 30 mins in presence of 1 uM and 100 uM ATP by MK2 IMAP assay
How it was run: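 Inhibitor, ATP and MK2 (final 50 pM) were preincubated 30 min. TAMRA-labelled peptide (final 100 nM) was added for 30 min; final DMSO was 1%. Progressive binding reagent stopped the reaction (30 min); read at ex 530/em 580 nm. Values are means of duplicates or triplicates.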
Target sequence in this assay (P49137 whole entry, looked up): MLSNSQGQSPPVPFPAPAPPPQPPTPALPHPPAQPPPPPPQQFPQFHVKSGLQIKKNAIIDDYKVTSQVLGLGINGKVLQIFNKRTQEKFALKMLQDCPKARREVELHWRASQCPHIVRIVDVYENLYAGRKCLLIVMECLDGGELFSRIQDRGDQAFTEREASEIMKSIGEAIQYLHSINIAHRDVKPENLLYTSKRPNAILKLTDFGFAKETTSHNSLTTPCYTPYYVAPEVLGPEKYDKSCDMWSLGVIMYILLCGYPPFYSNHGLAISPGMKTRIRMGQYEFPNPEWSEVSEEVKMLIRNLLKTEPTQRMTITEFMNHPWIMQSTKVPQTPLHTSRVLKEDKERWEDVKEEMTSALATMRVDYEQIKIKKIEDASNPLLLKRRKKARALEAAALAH

[17] = target: Rho-associated protein kinase 2 (Homo sapiens, UniProt O75116); test: Inhibition of ROCK2 (unknown origin)
[18] = target: Vascular endothelial growth factor receptor 2 (Homo sapiens, UniProt P35968); test: Inhibition of KDR (unknown origin)
[19] = target: Tyrosine-protein kinase Lck (Homo sapiens, UniProt P06239); test: Inhibition of LCK (unknown origin)
[20] = target: Ribosomal protein S6 kinase alpha-3 (Homo sapiens, UniProt P51812); test: Inhibition of RSK2 (unknown origin)
[21] = target: Receptor-type tyrosine-protein kinase FLT3 (Homo sapiens, UniProt P36888); test: Inhibition of FLT3 (unknown origin)
[22] = target: T1, MAP kinase-activated protein kinase 2; test: Inhibition of MK2 (unknown origin) incubated for 30 mins by MK2 IMAP assay
Target sequence in this assay (P49137 whole entry): as the sequence (P49137 whole entry, looked up) above

[23] = target: Serine/threonine-protein kinase Nek2 (Homo sapiens, UniProt P51955); test: Inhibition of NEK2 (unknown origin)
[24] = target: Cyclin-dependent kinase 2 (Homo sapiens, UniProt P24941); test: Inhibition of CDK2 (unknown origin)
[25] = target: Serine/threonine-protein kinase PLK3 (Homo sapiens, UniProt Q9H4B4); test: Inhibition of PLK3 (unknown origin)
Ephrin type-B receptor 4 = Ephrin type-B receptor 4 (Homo sapiens, UniProt P54760); test: Inhibition of EPHB4 (unknown origin)
Ephrin type-B receptor 4, sequence (P54760 whole entry): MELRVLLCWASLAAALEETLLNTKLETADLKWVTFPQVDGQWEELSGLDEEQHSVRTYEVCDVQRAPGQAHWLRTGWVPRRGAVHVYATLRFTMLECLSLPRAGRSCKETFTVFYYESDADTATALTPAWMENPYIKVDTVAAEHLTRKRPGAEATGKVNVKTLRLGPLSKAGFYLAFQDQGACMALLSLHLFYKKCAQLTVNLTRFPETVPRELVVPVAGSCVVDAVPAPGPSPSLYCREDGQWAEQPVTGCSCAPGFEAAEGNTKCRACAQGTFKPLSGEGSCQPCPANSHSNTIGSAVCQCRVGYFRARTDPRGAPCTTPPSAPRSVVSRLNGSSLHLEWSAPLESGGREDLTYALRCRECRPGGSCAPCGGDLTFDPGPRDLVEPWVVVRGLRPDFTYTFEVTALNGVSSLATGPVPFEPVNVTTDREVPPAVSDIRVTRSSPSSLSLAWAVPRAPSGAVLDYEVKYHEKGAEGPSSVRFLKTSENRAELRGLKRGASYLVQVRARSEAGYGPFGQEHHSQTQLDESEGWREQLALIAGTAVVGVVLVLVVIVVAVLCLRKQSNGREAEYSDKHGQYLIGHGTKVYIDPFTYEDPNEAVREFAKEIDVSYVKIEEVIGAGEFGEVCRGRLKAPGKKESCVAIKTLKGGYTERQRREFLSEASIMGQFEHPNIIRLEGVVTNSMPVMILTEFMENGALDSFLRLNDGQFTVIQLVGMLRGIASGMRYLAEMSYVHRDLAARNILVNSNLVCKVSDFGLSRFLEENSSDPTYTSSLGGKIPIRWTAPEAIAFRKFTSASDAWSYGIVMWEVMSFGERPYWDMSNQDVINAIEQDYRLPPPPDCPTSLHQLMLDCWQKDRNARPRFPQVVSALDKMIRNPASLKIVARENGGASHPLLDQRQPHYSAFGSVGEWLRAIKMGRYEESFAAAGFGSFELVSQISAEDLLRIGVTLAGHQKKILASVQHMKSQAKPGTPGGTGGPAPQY

[26] = target: T1, MAP kinase-activated protein kinase 2; test: Inhibition of MK2 in human THP1 cells assessed as reduction in LPS-induced HSP27 Ser78 phosphorylation after 60 mins; type: cell-based, THP-1
Target sequence in this assay (P49137 whole entry): as the sequence (P49137 whole entry, looked up) above

[27] = target: Inhibitor of nuclear factor kappa-B kinase subunit beta (Homo sapiens, UniProt O14920); test: Inhibition of IKKB (unknown origin)
[28] = target: Insulin-like growth factor 1 receptor (Homo sapiens, UniProt P08069); test: Inhibition of IGF1R (unknown origin)
[29] = target: Protein kinase C alpha type (Homo sapiens, UniProt P17252); test: Inhibition of PKCA (unknown origin)

In the case of O=C1c2oc(-c3ccc(Cl)cc3)cc2Cc2cc(N3CCNCC3)ccc2N1Cc1ccccc1-c1cncnc1, the IC50 (THP-1) is reported as 1.49 µM, the Papp [1] is reported as < 0.1 ×10⁻⁶ cm/s and the fraction unbound [2] is reported as 0.016.

In the case of Clc1ccc(-c2ccc(-c3nccn3-c3ccc(N4CCNCC4)cc3)o2)cc1, the IC50 [3] is reported as > 30 µM, the AUC(0-t) at 6 h [4] is reported as 13.3 µM·h and the IC50 [5] is reported as > 15 µM. For the same compound, the IC50 [6] was > 30 µM, the IC50 [7] was > 30 µM and the IC50 (THP-1) was 0.8 µM. The IC50 [8] was > 30 µM, the IC50 [9] was > 30 µM and the Papp [1] was 5 ×10⁻⁶ cm/s. The IC50 [10] was > 30 µM, the IC50 [11] was > 30 µM and the IC50 [12] was > 30 µM. The IC50 [13] was > 30 µM, the IC50 [14] was > 30 µM and the fraction unbound [2] was 0.028. The IC50 [15] was > 30 µM, the inhibition [16] was “Active” and the IC50 [17] was > 20 µM. The IC50 [18] was > 30 µM, the IC50 [19] was > 30 µM and the IC50 [20] was > 30 µM. For the same compound, the IC50 [21] was > 30 µM, the IC50 [22] was 0.0255 µM and the IC50 [23] was > 30 µM. The IC50 [24] was > 30 µM, the IC50 [25] was > 30 µM and the IC50 (Ephrin type-B receptor 4) was > 30 µM. For the same compound, the IC50 [26] was 2.14 µM, the IC50 [27] was > 30 µM and the IC50 [28] was > 30 µM. The IC50 [29] was > 30 µM.
